The results in this text go back to ChEMBL document CHEMBL1137103, “4-Acylamino-and 4-ureidobenzamides as melanin-concentrating hormone (MCH) receptor 1 antagonists” (Bioorg Med Chem Lett, 2004).

Test [1] has as its target T1, Melanin-concentrating hormone receptor 1 (Homo sapiens, UniProt Q99705). As to the kind of experiment: Binding affinity against human Melanin-concentrating hormone receptor 1 stably transfected CHO cells was determined using scintillation proximity assay (SPA). The class given is cell-based. A digest of the protocol: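 Scintillation proximity binding with CHO membranes incubated with PEI-treated WGA-coupled PVT SPA beads and tracer over various test-compound concentrations. Nonspecific binding defined with 1 µM MCH; IC50 derived.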
Background: Scintillation proximity formats need no separation of bound from free tracer.

Test [2] concerns the target T2, Adenosine receptor A3 (Homo sapiens) (UniProt P0DMS8).
T2 sequence (whole entry): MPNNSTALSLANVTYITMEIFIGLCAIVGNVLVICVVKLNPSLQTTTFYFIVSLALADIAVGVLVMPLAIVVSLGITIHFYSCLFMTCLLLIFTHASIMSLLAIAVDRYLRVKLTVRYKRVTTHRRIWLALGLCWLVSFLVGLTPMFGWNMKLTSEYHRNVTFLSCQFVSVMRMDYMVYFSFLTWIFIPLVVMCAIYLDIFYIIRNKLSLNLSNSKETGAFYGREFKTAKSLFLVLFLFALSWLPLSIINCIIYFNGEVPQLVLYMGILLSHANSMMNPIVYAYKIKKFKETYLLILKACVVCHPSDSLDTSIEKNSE
As to the kind of experiment: Inhibitory activity against Adenosine A3 receptor at 10 uM.

Test [3] addresses T3, Muscarinic acetylcholine receptor M2 (Homo sapiens) (UniProt P08172).
T3 sequence (whole entry): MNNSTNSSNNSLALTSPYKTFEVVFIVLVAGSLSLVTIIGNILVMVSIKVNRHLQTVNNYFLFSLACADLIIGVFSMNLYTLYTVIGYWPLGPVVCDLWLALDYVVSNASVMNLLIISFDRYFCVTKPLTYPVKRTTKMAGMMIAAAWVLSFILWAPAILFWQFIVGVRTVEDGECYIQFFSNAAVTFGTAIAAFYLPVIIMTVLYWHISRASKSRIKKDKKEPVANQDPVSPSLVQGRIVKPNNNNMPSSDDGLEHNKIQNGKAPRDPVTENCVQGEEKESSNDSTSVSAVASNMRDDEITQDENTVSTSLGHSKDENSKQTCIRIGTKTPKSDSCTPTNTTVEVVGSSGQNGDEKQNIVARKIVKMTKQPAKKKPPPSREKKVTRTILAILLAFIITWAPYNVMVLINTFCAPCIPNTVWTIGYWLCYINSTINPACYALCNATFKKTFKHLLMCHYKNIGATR
As to the kind of experiment: Inhibitory activity against Muscarinic acetylcholine receptor M2 at 10 uM.

Test [4] concerns the target Sigma non-opioid intracellular receptor 1 (Homo sapiens) (UniProt Q99720). Put plainly: Inhibitory activity against Opioid receptor sigma 1 at 10 uM.
Test [5] is described as follows: Inhibitory activity against 5-hydroxytryptamine 2C receptor.
Test [6] in a line: Inhibitory activity against Dopamine transporter. The arrangement: species or system Homo sapiens.
For test [7], the target named is Mu-type opioid receptor (Homo sapiens) (UniProt P35372). Put plainly: Inhibitory activity against Opioid receptor mu 1 at 10 uM.
For test [8], the target named is T1, Melanin-concentrating hormone receptor 1. As to the kind of experiment: Binding affinity against human Melanin-concentrating hormone receptor 1 stably transfected CHO cells was determined using [125I]MCH as radioligand. The class given is cell-based. A digest of the protocol:
(§1)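 Whole-cell binding in CHO cells expressing the human receptor with [125I]-MCH tracer. Nonspecific binding defined with 1 µM MCH. IC50 values from displacement by various concentrations of test compound.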

Test [9] can be described thus: Inhibitory activity against Histamine H2 receptor.
A short description of test [10]: inhibitory activity against sodium channel (site 2) at 10 uM.
In test [11] the target is D(1A) dopamine receptor (Homo sapiens) (UniProt P21728). As to the kind of experiment: Inhibitory activity against Dopamine receptor D1 at 10 uM.
Test [12] in a line: Inhibitory activity against 5-hydroxytryptamine 2A receptor.
Test [13] concerns the target Melanin-concentrating hormone receptor 2 (Homo sapiens, UniProt Q969V1). As to the kind of experiment: Binding affinity against human Melanin-concentrating hormone receptor 2 stably transfected CHO cells was determined using [125I]MCH as radioligand. The class given is cell-based. A digest of the protocol: as §1
The target of test [14] is Sodium-dependent noradrenaline transporter (Homo sapiens) (UniProt P23975). Put plainly: Inhibitory activity against Norepinephrine transporter at 10 uM.
Test [15] deals with T4, Muscarinic acetylcholine receptor M1 (Homo sapiens) (UniProt P11229).
T4 sequence (whole entry): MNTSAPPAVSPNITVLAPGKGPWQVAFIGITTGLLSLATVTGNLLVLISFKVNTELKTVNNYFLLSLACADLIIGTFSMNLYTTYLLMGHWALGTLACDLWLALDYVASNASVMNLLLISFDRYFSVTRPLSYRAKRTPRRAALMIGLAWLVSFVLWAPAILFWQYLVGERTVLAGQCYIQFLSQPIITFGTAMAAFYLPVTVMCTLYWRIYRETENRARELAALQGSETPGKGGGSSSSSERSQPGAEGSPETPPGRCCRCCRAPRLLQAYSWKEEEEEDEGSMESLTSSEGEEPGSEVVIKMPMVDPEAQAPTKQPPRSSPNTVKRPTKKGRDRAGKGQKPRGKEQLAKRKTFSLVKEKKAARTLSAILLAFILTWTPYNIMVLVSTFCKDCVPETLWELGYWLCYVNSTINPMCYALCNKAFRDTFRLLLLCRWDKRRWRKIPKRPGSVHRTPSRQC
As to the kind of experiment: Inhibitory activity against Muscarinic acetylcholine receptor M1 at 10 uM.

The target of test [16] is D(2) dopamine receptor (Homo sapiens) (UniProt P14416). As to the kind of experiment: Inhibitory activity against Dopamine receptor D2 at 10 uM.
Test [17] addresses T1, Melanin-concentrating hormone receptor 1. As to the kind of experiment: Antagonistic activity against human Melanin-concentrating hormone receptor 1 stably transfected CHO cells was determined using IP3 assay. The format is functional, cell-based. A digest of the protocol:
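CHO whole cells expressing the human receptor, labelled with 5 µCi [3H]-myo-inositol in inositol-free culture medium. Phosphatidylinositol turnover stimulated by submaximal MCH in the presence of increasing ligand concentrations. Generated [3H]-inositol phosphates purified on anion-exchange resin; IC50 derived.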

SMILES strings stand for the structures.

T1 sequence (Q99705 whole entry): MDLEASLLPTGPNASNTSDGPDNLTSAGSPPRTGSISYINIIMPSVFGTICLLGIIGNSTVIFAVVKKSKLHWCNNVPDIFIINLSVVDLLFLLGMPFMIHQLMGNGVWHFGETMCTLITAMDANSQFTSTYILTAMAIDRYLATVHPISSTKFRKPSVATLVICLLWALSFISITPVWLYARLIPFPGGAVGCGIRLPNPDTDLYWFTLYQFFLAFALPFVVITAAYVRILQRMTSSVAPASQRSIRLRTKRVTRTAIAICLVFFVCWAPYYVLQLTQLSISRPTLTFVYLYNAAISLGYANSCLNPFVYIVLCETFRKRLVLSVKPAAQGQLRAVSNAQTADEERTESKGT
D(2) dopamine receptor (Homo sapiens), sequence (P14416 whole entry): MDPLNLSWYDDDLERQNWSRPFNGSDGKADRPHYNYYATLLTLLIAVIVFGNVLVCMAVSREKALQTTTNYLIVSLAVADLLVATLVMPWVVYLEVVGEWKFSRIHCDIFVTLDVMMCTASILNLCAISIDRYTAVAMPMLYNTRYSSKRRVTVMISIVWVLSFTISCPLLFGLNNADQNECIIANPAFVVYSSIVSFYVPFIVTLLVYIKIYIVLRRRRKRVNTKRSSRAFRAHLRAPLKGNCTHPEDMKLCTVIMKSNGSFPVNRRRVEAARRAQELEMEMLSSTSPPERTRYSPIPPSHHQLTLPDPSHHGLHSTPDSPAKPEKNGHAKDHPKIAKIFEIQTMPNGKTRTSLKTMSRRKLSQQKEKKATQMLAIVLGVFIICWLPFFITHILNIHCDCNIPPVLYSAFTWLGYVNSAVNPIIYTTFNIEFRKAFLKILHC
Mu-type opioid receptor (Homo sapiens), sequence (P35372 whole entry): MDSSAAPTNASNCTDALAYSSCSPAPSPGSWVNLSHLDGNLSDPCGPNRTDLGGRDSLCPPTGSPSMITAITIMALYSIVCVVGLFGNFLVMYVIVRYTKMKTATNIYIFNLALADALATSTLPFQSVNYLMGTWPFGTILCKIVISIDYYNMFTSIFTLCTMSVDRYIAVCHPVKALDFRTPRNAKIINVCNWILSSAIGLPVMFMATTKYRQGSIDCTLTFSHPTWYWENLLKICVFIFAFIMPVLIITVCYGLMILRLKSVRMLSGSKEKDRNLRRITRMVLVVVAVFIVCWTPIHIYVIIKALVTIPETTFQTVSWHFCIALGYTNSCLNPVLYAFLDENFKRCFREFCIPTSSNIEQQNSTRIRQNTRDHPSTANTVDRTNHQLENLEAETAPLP
D(1A) dopamine receptor (Homo sapiens), sequence (P21728 whole entry): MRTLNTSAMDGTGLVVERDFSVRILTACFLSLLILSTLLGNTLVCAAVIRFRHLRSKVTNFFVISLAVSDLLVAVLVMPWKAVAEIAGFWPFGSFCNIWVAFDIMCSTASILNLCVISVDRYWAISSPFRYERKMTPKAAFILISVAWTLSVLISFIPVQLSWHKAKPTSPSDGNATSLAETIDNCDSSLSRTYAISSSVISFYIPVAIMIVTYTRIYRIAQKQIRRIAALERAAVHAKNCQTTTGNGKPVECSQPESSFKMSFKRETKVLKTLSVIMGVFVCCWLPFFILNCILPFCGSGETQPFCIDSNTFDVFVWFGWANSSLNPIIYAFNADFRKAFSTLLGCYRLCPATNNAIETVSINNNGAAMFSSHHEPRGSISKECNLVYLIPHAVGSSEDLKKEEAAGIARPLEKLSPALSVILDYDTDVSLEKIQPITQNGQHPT
Sodium-dependent noradrenaline transporter (Homo sapiens), sequence (P23975 whole entry): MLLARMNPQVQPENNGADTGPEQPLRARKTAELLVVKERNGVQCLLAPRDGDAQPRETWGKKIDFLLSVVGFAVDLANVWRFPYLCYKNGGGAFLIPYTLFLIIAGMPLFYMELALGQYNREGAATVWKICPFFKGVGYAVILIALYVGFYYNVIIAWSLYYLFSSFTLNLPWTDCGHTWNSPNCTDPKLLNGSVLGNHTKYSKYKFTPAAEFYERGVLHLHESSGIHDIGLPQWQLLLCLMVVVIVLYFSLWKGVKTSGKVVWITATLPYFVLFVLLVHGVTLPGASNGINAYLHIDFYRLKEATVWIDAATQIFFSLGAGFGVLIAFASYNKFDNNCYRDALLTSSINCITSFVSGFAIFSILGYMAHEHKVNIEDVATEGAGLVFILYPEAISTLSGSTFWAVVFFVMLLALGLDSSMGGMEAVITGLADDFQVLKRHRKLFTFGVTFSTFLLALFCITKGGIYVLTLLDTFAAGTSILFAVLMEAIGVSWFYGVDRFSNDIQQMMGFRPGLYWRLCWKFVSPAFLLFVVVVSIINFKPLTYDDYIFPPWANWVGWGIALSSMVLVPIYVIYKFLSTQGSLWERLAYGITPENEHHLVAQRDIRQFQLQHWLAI
Melanin-concentrating hormone receptor 2, sequence (Q969V1 whole entry): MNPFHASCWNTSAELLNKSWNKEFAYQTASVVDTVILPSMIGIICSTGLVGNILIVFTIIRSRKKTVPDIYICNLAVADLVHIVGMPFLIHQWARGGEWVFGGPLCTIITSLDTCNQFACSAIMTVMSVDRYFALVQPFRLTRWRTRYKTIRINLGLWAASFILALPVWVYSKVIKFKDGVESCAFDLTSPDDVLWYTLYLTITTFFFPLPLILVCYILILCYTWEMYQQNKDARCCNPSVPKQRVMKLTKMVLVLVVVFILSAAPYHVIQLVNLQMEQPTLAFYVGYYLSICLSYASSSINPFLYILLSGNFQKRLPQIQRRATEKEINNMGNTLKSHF
Sigma non-opioid intracellular receptor 1 (Homo sapiens), sequence (Q99720 whole entry): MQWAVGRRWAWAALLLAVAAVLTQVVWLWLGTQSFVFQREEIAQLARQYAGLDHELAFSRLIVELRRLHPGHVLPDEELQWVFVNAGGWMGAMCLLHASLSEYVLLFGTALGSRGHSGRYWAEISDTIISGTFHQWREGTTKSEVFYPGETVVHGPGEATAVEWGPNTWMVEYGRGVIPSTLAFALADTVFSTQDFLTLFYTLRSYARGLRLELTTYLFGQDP

As for `CCN(CC)CCNC(=O)c1ccc(NC(=O)Nc2ccc(OC(F)(F)F)cc2)cc1OC`, the IC50 in test [1] came to 150 nM; in [5], 310 nM; in [6], 6900 nM; in test [8], 50 nM; in [9], 2200 nM; in test [12] it was 1300 nM. Moreover, the IC50 in test [13] is > 100000 nM; in test [17], 260 nM. For the same molecule, the inhibition in test [2] is 36%; in test [3] it was 46%; in test [4], 65%; in test [7], 44%; in test [10], 76%; in [11] it was 78%. Also, the inhibition in [14] turned out to be 67%; in test [15], 72%; in test [16], 79%.

One may read the IC50 as the midpoint of a concentration-inhibition curve. Read a low IC50 as greater potency in that assay. As a reminder, the inhibition is how much of the control response was suppressed. A low value points to a weak effect.
